What all share (type): functional
The test system of experiment [1] is Rattus norvegicus. In words: Hypoglycemic activity was tested in rats at a standard dose of 100 mg/kg and calculated as percent of vehicle control after 2 hours (six rats per group). In a few lines: (§1)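 Fed male Sprague-Dawley CD rats (280-320 g), six per group, 100 mg/kg po as solution in water or suspension in 0.5% carboxymethylcellulose (1 mL/kg); parallel vehicle controls. Tail-vein blood (0.3 mL) taken 2 and 4 h post-dose into EDTA and Trasylol; plasma glucose by glucose oxidase-peroxidase, expressed as percent of vehicle control; Student-Newman-Keuls test for significance.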

Experiment [2] has as its system Rattus norvegicus. Put plainly: Hypoglycemic activity was tested in rats at a standard dose of 100 mg/kg and calculated as percent of vehicle control after 4 hours (six rats per group). In a few lines: as §1
The species entered for experiment [3] is Rattus norvegicus. In words: Potency to dissociate hypoglycemic activity relative to compound 38. In a few lines:
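Three-point oral dose-response in fed male Sprague-Dawley CD rats, eight per group, with the reference standard run alongside; 10, 30 and 100 mg/kg po (some studies 10, 20, 50 mg/kg). Rats exsanguinated by decapitation at 4 h; blood into EDTA and Trasylol, plasma glucose by glucose oxidase-peroxidase; potency relative to standard.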

As to `CC1(C)CN=C2N(C1)c1ccccc1C2(N)c1ccccc1.Cl.Cl` (stereo unspecified), the Blood glucose in experiment [1] was 78%; in experiment [2], 68%. In experiment [3], this molecule yielded a Relative potency of 0.9.
Regarding `Cl.Cl.NC1(c2ccccc2)C2=NCCCN2c2ccccc21` (stereo unspecified), the values for the Blood glucose in experiment [1] and in experiment [2] were 84% and 93%, respectively. For the same molecule, in experiment [3], the Relative potency was found to be 0.47.
Regarding `Cl.Cl.OC1(c2ccccc2)C2=NCC3(CCNCC3)CN2c2ccccc21` (stereo unspecified), the Blood glucose in experiment [1] is listed as 102%; in experiment [2], 92%.
In the case of `CC1(C)CN=C2N(C1)c1ccccc1C2(NC(=O)c1ccccc1)c1ccccc1.Cl` (stereo unspecified), the Blood glucose in experiment [1] is 104%; in experiment [2], 116%.
Turning to `CCCCC1(O)C2=NCC3(CCCCC3)CN2c2ccccc21.Cl` (stereo unspecified), the Blood glucose in experiment [1] is 60%; in experiment [2], 68%. In experiment [3], this molecule returned a Relative potency of 3.69.
`C=CCC1(O)C2=NCC(C)(C)CN2c2ccccc21.Cl` (stereo unspecified): the Blood glucose in experiment [1] is listed as 86%; in experiment [2] it was 74%.
For the molecule `CC1(C)CN=C2N(C1)c1ccccc1C2(O)C1CC1.Cl` (stereo unspecified), the Blood glucose in experiment [1] is 83%; in experiment [2] it was 81%. This molecule gave a Relative potency in experiment [3] of 0.11.
As for `CCC1(O)C2=NCC(C)(C)CN2c2ccccc21.Cl` (stereo unspecified), the Blood glucose is on record as 89% in experiment [1] and 93% in experiment [2].
Take `CC(C)(C)CC1(O)C2=NCC(C)(C)CN2c2ccccc21.Cl` (stereo unspecified): the values for the Blood glucose in experiment [1] and in experiment [2] were 68% and 81%, respectively. Moreover, in experiment [3], the Relative potency is recorded as 0.65.
Consider `CC1(C)CN=C2N(C1)c1ccccc1C2(NS(C)(=O)=O)c1ccccc1.Cl` (stereo unspecified), for which the results for the Blood glucose in experiment [1] and in experiment [2] were 76% and 67%, respectively. The same molecule gave a Relative potency in experiment [3] of 0.04.
With `CCCC(=O)NC1(c2ccccc2)C2=NCC(C)(C)CN2c2ccccc21.Cl` (stereo unspecified), the results for the Blood glucose in experiment [1] and in experiment [2] were 101% and 77%, respectively.
Consider `CCCCC1(O)C2=NCC(C)(C)CN2c2ccccc21.Cl` (stereo unspecified), for which the Blood glucose in experiment [1] is 58%; in experiment [2], 67%.
Turning to `Cl.OC1(c2ccc3ccccc3c2)C2=NCCCN2c2ccccc21` (stereo unspecified), the Blood glucose in experiment [1] is reported as 88%; in experiment [2], 64%. The molecule further had a Relative potency in experiment [3] of 0.01.
In the case of `Cl.OC1(c2ccccc2)C2=NCCCN2c2ccccc21` (stereo unspecified), the Blood glucose is 86% in experiment [1] and 82% in experiment [2]. Further, in experiment [3], the Relative potency worked out at 0.52.
As to `Cl.OC1(CC2CCCCC2)C2=NCCCN2c2ccccc21` (stereo unspecified), the Blood glucose in experiment [1] is listed as 77%; in experiment [2], 81%. This molecule gave a Relative potency in experiment [3] of 0.12.
For `CC(C)CC1(O)C2=NCCCN2c2ccccc21.Cl` (stereo unspecified), the Blood glucose in experiment [1] is given as 79%; in experiment [2] it was 86%.
With `CCOCCCCC1(O)C2=NCCCN2c2ccccc21.Cl` (stereo unspecified), the results for the Blood glucose in experiment [1] and in experiment [2] were 100% and 96%, respectively.
Taken in the same sequence, the figures for `COCC(C)CC1(O)C2=NCCCN2c2ccccc21.Cl` (stereo unspecified) were 94% and 98%.
As to `CC1(C)CN=C2N(C1)c1ccccc1C2(O)c1ccccc1.Cl` (stereo unspecified), the Blood glucose is 90% in experiment [1] and 75% in experiment [2]. In experiment [3], this molecule came in with a Relative potency of 1.
Take `COCC(C)CC1(O)C2=NCC(C)(C)CN2c2ccccc21.Cl` (stereo unspecified): the Blood glucose in experiment [1] is reported as 73%; in experiment [2] it was 72%. The molecule further came in with a Relative potency in experiment [3] of 0.47.
Turning to `CC(=O)NC1(c2ccccc2)C2=NCC3(CCCC3)CN2c2ccccc21.Cl` (stereo unspecified), the values for the Blood glucose in experiment [1] and in experiment [2] were 99% and 90%, respectively.
Consider `CC(C)CC1(O)C2=NCC(C)(C)CN2c2ccccc21.Cl` (stereo unspecified), for which the values for the Blood glucose in experiment [1] and in experiment [2] were 88% and 77%, respectively. In experiment [3], this molecule showed a Relative potency of 0.69.
For the molecule `Cl.OCC#CC1(O)C2=NCCCN2c2ccccc21` (stereo unspecified), the Blood glucose in experiment [1] and in experiment [2] was 94% each time.
For `CC(=O)NC1(c2cccc(Cl)c2)C2=NCCCN2c2ccccc21.Cl` (stereo unspecified), the results for the Blood glucose in experiment [1] and in experiment [2] were 89% and 85%, respectively. The molecule also showed a Relative potency in experiment [3] of 0.5.
Take `Cl.NC1(c2cccc(Cl)c2)C2=NCCCN2c2ccccc21` (stereo unspecified): the Blood glucose is on record as 95% in experiment [1] and 84% in experiment [2].
As for `COCCCCC1(O)C2=NCC(C)(C)CN2c2ccccc21.Cl` (stereo unspecified), the Blood glucose was 79% in experiment [1] and 87% in experiment [2]. Besides, the Relative potency in experiment [3] is 0.05.
Taken in the same sequence, the figures for `CCC(CC)CC1(O)C2=NCCCN2c2ccccc21.Cl` (stereo unspecified) were 82%, 68% and 0.86.
Turning to `Cl.OC1(c2cccc(Cl)c2)C2=NCCCN2c2ccccc21` (stereo unspecified), the Blood glucose is given as 99% in experiment [1] and 84% in experiment [2].
`CC(=O)NC1(c2ccccc2)C2=NCCCN2c2ccccc21.Cl` (stereo unspecified): the values for the Blood glucose in experiment [1] and in experiment [2] were 76% and 75%, respectively. The same molecule had a Relative potency in experiment [3] of 0.03.
`CCCCCCC1(O)C2=NCC(C)(C)CN2c2ccccc21.Cl` (stereo unspecified): the Blood glucose in experiment [1] is 103%; in experiment [2], 107%.
Taken in the same sequence, the figures for `CC(C)CCC1(O)C2=NCC(C)(C)CN2c2ccccc21.Cl` (stereo unspecified) were 65% and 78%.
Taken in the same sequence, the figures for `COCCCCC1(O)C2=NCCCN2c2ccccc21.Cl` (stereo unspecified) were 86% and 87%.
Taken in the same sequence, the figures for `CCOCCCCC1(O)C2=NCC(C)(C)CN2c2ccccc21.Cl` (stereo unspecified) were 88% and 86%.
Turning to `Cl.OC1(c2ccccc2)C2=NCC3(CCCCCC3)CN2c2ccccc21` (stereo unspecified), the Blood glucose in experiment [1] is recorded as 87%; in experiment [2], 76%. This molecule also registered a Relative potency in experiment [3] of 0.3.
Taken in the same sequence, the figures for `Cl.OC1(c2ccccc2)C2=NCC3(CCCC3)CN2c2ccccc21` (stereo unspecified) were 75%, 71% and 0.1.
As for `CC(CCC1(O)C2=NCCCN2c2ccccc21)c1ccccc1.Cl` (stereo unspecified), the Blood glucose is listed as 99% in experiment [1] and 88% in experiment [2].
For `COC(C)CCC1(O)C2=NCCCN2c2ccccc21.Cl` (stereo unspecified), the Blood glucose in experiment [1] was 88%; in experiment [2], 95%.
Taken in the same sequence, the figures for `Cc1ccc(S(=O)(=O)NC(=O)NC2(c3ccccc3)C3=NCC(C)(C)CN3c3ccccc32)cc1.Cl` (stereo unspecified) were 101% and 90%.
Regarding `CC(=O)NC1(c2ccccc2)C2=NCC(C)(C)CN2c2ccccc21.Cl` (stereo unspecified), the Blood glucose in experiment [1] is reported as 85%; in experiment [2] it was 77%. Further, the Relative potency in experiment [3] was determined as 0.03.
As for `COC(C)CCC1(O)C2=NCC(C)(C)CN2c2ccccc21.Cl` (stereo unspecified), the Blood glucose is 69% in experiment [1] and 73% in experiment [2]. The molecule also came in with a Relative potency in experiment [3] of 1.1.
On to `CC1(C)CN=C2N(C1)c1ccccc1C2(O)CCCCOCc1ccccc1.Cl` (stereo unspecified), for which the Blood glucose is reported as 76% in experiment [1] and 91% in experiment [2].
Taken in the same sequence, the figures for `CC(=O)NC1(c2ccc3ccccc3c2)C2=NCCCN2c2ccccc21.Cl` (stereo unspecified) were 104% and 100%.
For `CC(=O)NC1(c2ccccc2)C2=NCCCCN2c2ccccc21.Cl` (stereo unspecified), the values for the Blood glucose in experiment [1] and in experiment [2] were 86% and 73%, respectively. Also, the Relative potency in experiment [3] stood at 0.13.
For the molecule `CC1(C)CN=C2N(C1)c1ccccc1C2(O)CC1CCCCC1.Cl` (stereo unspecified), the Blood glucose in experiment [1] was 79%; in experiment [2], 84%.
Regarding `Cl.OC1(c2ccccc2)C2=NCC3(CCCCC3)CN2c2ccccc21` (stereo unspecified), the Blood glucose in experiment [1] (100 mg/kg) is 78%; in experiment [2] (100 mg/kg) it was 60%. Also, in experiment [3], the Relative potency worked out at 1.33.
Take `Cl.OC1(c2ccccc2)C2=NCC3(CCCCC3)CN2c2ccccc21` (single isomer, unassigned; (+)): the Blood glucose in experiment [1] (100 mg/kg) is reported as 82%; in experiment [2] (100 mg/kg), 69%.
Regarding `Cl.OC1(c2ccccc2)C2=NCC3(CCCCC3)CN2c2ccccc21` (single isomer, unassigned; (-)), the figures for the Blood glucose in experiment [1] (100 mg/kg) and in experiment [2] (100 mg/kg) were 81% and 71%, respectively.

The record behind these values is ChEMBL document CHEMBL1126286, “Oral hypoglycemic agents. Pyrimido[1,2-a]indoles and related compounds” (1992).
